Measurements from ChEMBL document CHEMBL1131196, “Design and synthesis of hydrazinopeptides and their evaluation as human leukocyte elastase inhibitors” (J Med Chem, 1998).
Numbered stars: 1 amine (or outer) side, 2 acyl side, 3 side chain; on linkers, the order of the positions; unused ones are H or OH. Square brackets hold non-standard residues; d marks the D form. Peptide text beside a SMILES is read from it. * marks the point of attachment. X1 = O=C([C@H]1CCCN1N[*:1])[*:2]; Cbz = O=C(OCc1ccccc1)*; NHiPr = CC(C)N*

T1: Neutrophil elastase (Homo sapiens, UniProt P08246)
T1 sequence (P08246 whole entry): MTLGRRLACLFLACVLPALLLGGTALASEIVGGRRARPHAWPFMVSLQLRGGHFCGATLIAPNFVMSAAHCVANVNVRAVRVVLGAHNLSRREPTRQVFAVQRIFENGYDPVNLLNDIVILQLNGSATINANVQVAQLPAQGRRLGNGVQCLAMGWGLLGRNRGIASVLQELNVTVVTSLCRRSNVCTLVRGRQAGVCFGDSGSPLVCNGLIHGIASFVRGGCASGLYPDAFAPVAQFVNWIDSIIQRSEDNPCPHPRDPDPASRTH

T2: Neutrophil elastase (Homo sapiens) (UniProt P08246)
T2 sequence (whole entry): T1 sequence (P08246 whole entry)

B1: Neutrophil elastase (Homo sapiens), P08246 (protein)
chain: T1 sequence (P08246 whole entry)

Assays:
Pancreatic elastase = Pancreatic elastase (Sus scrofa, UniProt P08419+P00772); assay: Inhibition constant of compound measured toward porcine Pancreatic elastase at pH 8 and 25 degree C.; type: protein assay
Summary of the method: (§1)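 Chromogenic p-nitroanilide substrates, with MeO-Suc-Ala-Ala-Pro-Val-pNA for HLE. Enzymes were HLE 20 nM or PPE 22 nM, with inhibitors at 25–300 µM. Assays ran in 0.05 M Hepes pH 8.0 with 10% v/v DMSO at 25 °C, monitoring p-nitroaniline release continuously at 405 nm. Initial rates were fit to competitive inhibition. Ki came from a linear plot of Km(app)/Vm vs [I]; reversibility was checked by buffer exchange.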

Neutrophil elastase = molecular target: T1, Neutrophil elastase; assay: Inhibition constant of compound measured toward human leukocyte elastase (HLE) at pH 8 and 25 degree C.; summary of the method: as §1
[1] = molecular target: T2, Neutrophil elastase (Homo sapiens); assay: (§2) Kinetic parameter was calculated by Michaelis equation catalyzed by Leukocyte elastase at 25 degree C and pH 8.
Summary of the method: (§3)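 HLE at 200 nM, in 0.05 M Hepes pH 8.0 with 10% v/v DMSO and no NaCl, at 25 °C. Hydrolysis was read either by absorbance at 250 nm (substrate 5–50 µM) or by C8 reverse-phase HPLC (substrate 5–20 µM). For HPLC, products at 2–5 min were quantified against a Z-Ala-Ala-Pro-Val calibration. kcat and Km came from least-squares Michaelis fits. For HPLC, kcat/Km came from the linearized rate below Km.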

[2] = The catalytic efficiency is the ratio of kcat to that of Km.; summary of the method: as §3
[3] = substrate: CC(C)NC(=O)[C@H](C)NC(=O)[C@H](C)NNC(=O)[C@@H](NC(=O)[C@H]1CCCN1C(=O)[C@H](C)NC(=O)[C@H](C)NC(=O)OCc1ccccc1)C(C)C; assay: as §2; summary of the method: as §3
[4] = substrate: CC(C)NC(=O)[C@H](C)NC(=O)[C@H](C)NC(=O)[C@@H](NC(=O)[C@H]1CCCN1C(=O)[C@H](C)NC(=O)[C@H](C)NC(=O)OCc1ccccc1)C(C)C; assay: as §2; summary of the method: as §3

| Molecule | Ki (Pancreatic elastase) [µM] | Ki (Neutrophil elastase) [µM] | k cat [1] [s⁻¹] | k cat/Km [2] [M⁻¹ s⁻¹] | other results |
| --- | --- | --- | --- | --- | --- |
| CC(C)NC(=O)[C@H](C)NC(=O)[C@H](C)NC(=O)[C@@H](NC(=O)[C@H]1CCCN1NC(=O)[C@H](C)NC(=O)[C@H](C)NC(=O)OCc1ccccc1)C(C)C (Cbz-AA[X1]VAA-NHiPr) | 146 | 65 | – | – | – |
| CC(C)NC(=O)[C@H](C)NC(=O)[C@H](C)NC(=O)[C@@H](NC(=O)[C@H]1CCCN1C(=O)[C@H](C)NC(=O)[C@H](C)NC(=O)OCc1ccccc1)C(C)C | – | – | 0.88 | 6780 | – |
| CC(C)NC(=O)[C@H](C)NC(=O)[C@H](C)NNC(=O)[C@@H](NC(=O)[C@H]1CCCN1C(=O)[C@H](C)NC(=O)[C@H](C)NC(=O)OCc1ccccc1)C(C)C | – | – | 2.24 | 3150 | – |
| CC(C)NC(=O)[C@H](C)NC(=O)[C@H](C)NC(=O)[C@@H](NNC(=O)[C@H]1CCCN1C(=O)[C@H](C)NC(=O)[C@H](C)NC(=O)OCc1ccccc1)C(C)C | 397 | 595 | – | – | – |
| B1 | – | – | – | – | Km [3]: 712 µM; Km [4]: 131 µM |
